# Experimental data pooled from the literature.
# Protocols differ between the studies behind these lines.
# LRRK2 G2019S: Leucine-rich repeat serine/threonine-protein kinase 2 (LRRK2, Homo sapiens, UniProt Q5S007, G2019S)
# LRRK2: Leucine-rich repeat serine/threonine-protein kinase 2 (LRRK2, Homo sapiens, UniProt Q5S007)
Compound,target,effect on,mode,method,tested at,endpoint,value
Cc1cnn2ncc(-c3ccnc(N(C)C)n3)c2c1,LRRK2 G2019S,binding,,,1 µM,remaining binding,100%
CCc1ccccc1C(=O)Nc1n[nH]c2c(C)c(F)c(C3C(C#N)=C(C)N(C)C(C)=C3C#N)cc12,LRRK2 G2019S,cell-free assay,,competition with immobilised ligand,1 µM,remaining binding,100%
Cc1ccc(Nc2nccc(N(C)c3ccc4c(C)n(C)nc4c3)n2)cc1S(N)(=O)=O,LRRK2,enzyme activity,inhibitor,,0.5 µM,remaining activity,109%
Cc1cnc(NC2CCOCC2)nc1-n1cnc(C(=O)NC(CN)c2cc(F)cc(Cl)c2)c1 (stereo not drawn),LRRK2,enzyme activity,inhibitor,radiometric,1 µM,remaining activity,95%
CN([C@@H]1CCc2c(CC(=O)O)c3cc(S(C)(=O)=O)ccc3n2C1)S(=O)(=O)c1ccc(F)cc1,LRRK2,cell-free assay,,competition with immobilised ligand,1 µM,remaining binding,100%
Cc1sc(C(=O)NC2COC2)cc1-n1cc(NC(=O)Nc2c(F)cccc2Cl)cn1,LRRK2,enzyme activity,inhibitor,,10 µM,remaining activity,101%
CC(C)(C)c1nc2c(s1)c1nc(N)ncc1c1ccc(NS(=O)(=O)c3c(F)cccc3F)c(F)c12,LRRK2,enzyme activity,inhibitor,radiometric,1 µM,remaining activity,93%
Nc1c(C(=O)NCc2ccc(C(=O)NCCCC3CCCCC3)cc2)cnn1-c1ccccc1,LRRK2,binding,,competition with immobilised ligand,1 µM,remaining binding,39%
CN(C)C1CCN(CC#Cc2nn(C3CCCC3)c3nc(NCc4ccccc4)ncc23)C1 (stereo not drawn),LRRK2,enzyme activity,inhibitor,FRET,10 µM,inhibition,7%
O=C1Nc2ccc(Cl)cc2C1=Cc1cc(Cl)c(O)c(Cl)c1,LRRK2,cell-free assay,,,0.5 µM,remaining signal,11%
CN(C)c1ncc(F)c(-c2cnn3ncccc23)n1,LRRK2,binding,,,1 µM,remaining binding,50%
O=C(Nc1cnc(Oc2ccc(F)cc2)nc1)N1CCc2ncccc2[C@@H]1c1ccc(F)cc1,LRRK2,cell-free assay,,competition with immobilised ligand,1 µM,remaining binding,83%
Cc1ccc(NC(=O)c2ccc(CN3CCN(C)CC3)cc2)cc1Nc1nc(-c2cccnc2)cs1,LRRK2,cell-free assay,,,0.5 µM,remaining signal,107%
c1cnn2ncc(-c3ccnc(N4CCC45COC5)n3)c2c1,LRRK2 G2019S,binding,,,1 µM,remaining binding,21%
COc1cc(-c2cc(-c3ccc(N4CCNCC4)cc3)cnc2N)cc(OC)c1OC,LRRK2,enzyme activity,inhibitor,,0.1 µM,inhibition,6%
C[C@H](NC(=O)c1cnc2n1[C@](C)(Cc1ccc(C#N)cc1)C(=O)N2c1cc(Cl)c(F)c(Cl)c1)C(=O)NC1(c2ccccn2)CC1,LRRK2 G2019S,cell-free assay,,competition with immobilised ligand,1 µM,remaining binding,100%
O=C(Nc1cnn(-c2csc(C(=O)NC3COC3)c2)c1)Nc1ccccc1Cl,LRRK2,enzyme activity,inhibitor,,5 µM,remaining activity,88.2%
O=C(O)[C@H]1[C@H](Cn2nnc3ccccc3c2=O)CC[C@@H]1C(=O)c1ccc(OCCC2CCOCC2)cc1,LRRK2 G2019S,cell-free assay,,competition with immobilised ligand,1 µM,remaining binding,100%
C[C@@H]1CCN(c2nccc(-c3cnn4ncccc34)n2)C1,LRRK2,binding,,,1 µM,remaining binding,59%
COc1cc2nccc(Oc3ccc(NC(=O)c4c5n(n(-c6ccc(F)cc6)c4=O)CCCC5)cc3)c2cc1OC,LRRK2,enzyme activity,inhibitor,,0.1 µM,inhibition,0%
Nc1ncnc2occ(-c3ccc(NC(=O)Nc4cc(C(F)(F)F)ccc4F)cc3)c12,LRRK2,cell-free assay,inhibitor,,20 µM,remaining signal,5.2%
Cc1ccc(C(=O)Nc2ccc(CN3CCN(C)CC3)c(C(F)(F)F)c2)cc1C#Cc1cnc2cccnn12,LRRK2,enzyme activity,inhibitor,,23.5 nM,remaining activity,83%
CC(C)(O)[C@H]1CC[C@H](Nc2ccc3ncc(-c4cccc(C(F)(F)F)c4)n3n2)CC1,LRRK2,enzyme activity,inhibitor,,1 µM,remaining activity,66.1%
COc1ccnn2ncc(-c3ccnc(N(C)C)n3)c12,LRRK2,binding,,,1 µM,remaining binding,56%
O=C(O)c1cc(-c2ccc(C3CCNCC3)cc2)c2ccc(-c3ccc(C(F)(F)F)cc3)cc2c1,LRRK2,cell-free assay,,competition with immobilised ligand,1 µM,remaining binding,100%
N[C@@H]1CCN(c2nccc(-c3cnn4ncccc34)n2)C1,LRRK2,binding,,,1 µM,remaining binding,100%
COc1cc(-c2cn(C3CCc4c(F)cccc4N(CC(F)(F)F)C3=O)nn2)ccc1-n1cnc(C)c1 (stereo not drawn),LRRK2 G2019S,cell-free assay,,competition with immobilised ligand,1 µM,remaining binding,100%
